In ChEMBL document CHEMBL1944618, “Synthesis and antifungal activity of a new series of 2-(1H-imidazol-1-yl)-1-phenylethanol derivatives” (Eur J Med Chem, 2012):
≈ marks a conversion by molar mass, not a printed value.

Columns and labels:
Pichia kudriavzevii [1] = assay: Antifungal activity against Candida krusei DSM 6128 after 48 hrs by M27-A3 CLSI method; type: functional; conditions: DSM 6128, 48 h
Outline: (§1)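 Broth microdilution in RPMI 1640, two-fold serial dilutions, final test range 0.125–64 µg mL-1 (fluconazole reference 0.0078–128 µg mL-1). Inoculum 1.0×10^3–1.5×10^3 cells mL-1 from yeasts grown 24 h at 35 °C on Sabouraud dextrose agar. Incubation 35 °C, read at 48 h. MIC = lowest concentration giving >50% turbidity decrease versus growth control. Run three times in triplicate. C. parapsilosis ATCC22019 served as QC.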

Candida albicans [2] = assay: Antifungal activity against Candida albicans ATCC 24433 after 48 hrs by M27-A3 CLSI method; type: functional; outline: as §1
Candida parapsilosis [3] = assay: Antifungal activity against Candida parapsilosis ATCC 22019 after 48 hrs by M27-A3 CLSI method; type: functional; conditions: Lodderomyces parapsilosis, ATCC 22019, 48 h; outline: as §1
Candida albicans [4] = assay: Antifungal activity against Candida albicans ATCC 3153 after 48 hrs by M27-A3 CLSI method; type: functional; conditions: ATCC 3153, 48 h; outline: as §1
Candida tropicalis [5] = assay: Antifungal activity against Candida tropicalis DSM 11953 after 48 hrs by M27-A3 CLSI method; type: functional; conditions: DSM 11953, 48 h; outline: as §1
Candida = assay: Antifungal activity against Candida sp. after 48 hrs by M27-A3 CLSI method; type: functional; outline: as §1
Nakaseomyces glabratus [6] = assay: Antifungal activity against Candida glabrata PMC 0805 after 48 hrs by M27-A3 CLSI method; type: functional; conditions: PMC 0805, 48 h; outline: as §1
Candida albicans [7] = assay: Antifungal activity against Candida albicans after 48 hrs by M27-A3 CLSI method; type: functional; outline: as §1
Pichia kudriavzevii [8] = assay: Antifungal activity against Candida krusei PMC 0613 after 48 hrs by M27-A3 CLSI method; type: functional; outline: as §1
Candida albicans [9] = assay: Antifungal activity against Candida albicans ATCC 10231 after 48 hrs by M27-A3 CLSI method; type: functional; conditions: ATCC 10231, 48 h; outline: as §1
Candida albicans [10] = assay: Antifungal activity against Candida albicans ATCC 76615 after 48 hrs by M27-A3 CLSI method; type: functional; conditions: ATCC 76615, 48 h; outline: as §1
Candida tropicalis [11] = assay: Antifungal activity against Candida tropicalis PMC 0910 after 48 hrs by M27-A3 CLSI method; type: functional; conditions: PMC 0910, 48 h; outline: as §1
Candida parapsilosis [12] = assay: Antifungal activity against Candida parapsilosis DSM 11224 after 48 hrs by M27-A3 CLSI method; type: functional; outline: as §1
Candida tropicalis [13] = assay: Antifungal activity against Candida tropicalis DSM11953 after 48 hrs by M27-A3 CLSI method
Pichia kudriavzevii [14] = assay: Antifungal activity against Candida krusei after 48 hrs by M27-A3 CLSI method; type: functional; outline: as §1
Candida parapsilosis [15] = assay: Antifungal activity against Candida parapsilosis after 48 hrs by M27-A3 CLSI method; type: functional; conditions: Lodderomyces parapsilosis; outline: as §1
Nakaseomyces glabratus [16] = assay: Antifungal activity against Candida glabrata after 48 hrs by M27-A3 CLSI method; type: functional; outline: as §1
Candida tropicalis [17] = assay: Antifungal activity against Candida tropicalis after 48 hrs by M27-A3 CLSI method; type: functional; outline: as §1
[18] = Candida albicans, ATCC 24433, 48 h, read-out: MIC
[19] = Pichia kudriavzevii, PMC 0613, 48 h, read-out: MIC
[20] = Lodderomyces parapsilosis, DSM 11224, 48 h, read-out: MIC

SMILES	MIC (Pichia kudriavzevii [1]) [µg/mL]	MIC (Candida albicans [2]; [18]) [µg/mL]	MIC (Candida parapsilosis [3]) [µg/mL]	MIC (Candida albicans [4]) [µg/mL]	MIC (Candida tropicalis [5]) [µg/mL]	MIC (Candida) [µg/mL]	MIC50 (Candida) [µg/mL]	MIC90 (Candida) [µg/mL]	MIC (Nakaseomyces glabratus [6]) [µg/mL]	MIC (Candida albicans [7]) [µg/mL]	MIC50 (Candida albicans [7]) [µg/mL]	MIC90 (Candida albicans [7]) [µg/mL]	MIC (Pichia kudriavzevii [8]; [19]) [µg/mL]	MIC (Candida albicans [9]) [µg/mL]	MIC (Candida albicans [10]) [µg/mL]	MIC (Candida tropicalis [11]) [µg/mL]	MIC (Candida parapsilosis [12]; [20]) [µg/mL]	other results
OC(Cn1ccnc1)c1ccccc1 (racemic)	> 64	64 (≈ 340 µM)	≥ 64	≥ 64	64 (≈ 340 µM)	98.5 (≈ 523 µM)	64 (≈ 340 µM)	128 (≈ 680 µM)	> 64	107 (≈ 567 µM)	128 (≈ 680 µM)	128 (≈ 680 µM)	> 64	> 64	> 64	> 64	≥ 64	–
OC(Cn1ccnc1)c1ccc(Cl)cc1 (racemic)	> 64	> 64	> 64	> 32	> 64	108 (≈ 485 µM)	128 (≈ 575 µM)	128 (≈ 575 µM)	> 64	112 (≈ 503 µM)	128 (≈ 575 µM)	128 (≈ 575 µM)	16 (≈ 71.9 µM)	> 64	> 64	> 64	64 (≈ 287 µM)	–
OC(Cn1ccnc1)c1ccc(F)cc1 (racemic)	> 64	> 64	> 64	32 (≈ 155 µM)	> 64	104 (≈ 504 µM)	128 (≈ 621 µM)	128 (≈ 621 µM)	16 (≈ 77.6 µM)	101 (≈ 491 µM)	128 (≈ 621 µM)	128 (≈ 621 µM)	64 (≈ 310 µM)	> 64	> 64	16 (≈ 77.6 µM)	> 64	–
O=C(OC(Cn1ccnc1)c1ccccc1)c1cccc(C(F)(F)F)c1 (racemic)	> 64	≥ 64	64 (≈ 178 µM)	≥ 64	> 64	85 (≈ 236 µM)	64 (≈ 178 µM)	128 (≈ 355 µM)	> 64	91.4 (≈ 254 µM)	64 (≈ 178 µM)	128 (≈ 355 µM)	64 (≈ 178 µM)	32 (≈ 88.8 µM)	≥ 64	32 (≈ 88.8 µM)	8 (≈ 22.2 µM)	–
O=C(OC(Cn1ccnc1)c1ccc(C(F)(F)F)cc1)c1cccc(C(F)(F)F)c1 (racemic)	> 64	≥ 64	64 (≈ 149 µM)	≥ 64	> 64	100 (≈ 233 µM)	128 (≈ 299 µM)	128 (≈ 299 µM)	> 64	91.4 (≈ 213 µM)	64 (≈ 149 µM)	128 (≈ 299 µM)	64 (≈ 149 µM)	64 (≈ 149 µM)	≥ 64	32 (≈ 74.7 µM)	> 64	–
Cl.O=C(OC(Cn1ccnc1)c1ccc(Cl)cc1)c1cccc(C(F)(F)F)c1 (racemic)	32	8	> 64	8	32	43.8	32	128	32	46.3	8	16	32	4	> 64	0.5	8	–
O=C(OC(Cn1ccnc1)c1ccccc1)c1ccc(C(F)(F)F)cc1 (racemic)	> 64	8 (≈ 22.2 µM)	64 (≈ 178 µM)	8 (≈ 22.2 µM)	16 (≈ 44.4 µM)	55.5 (≈ 154 µM)	32 (≈ 88.8 µM)	128 (≈ 355 µM)	8 (≈ 22.2 µM)	33.1 (≈ 91.9 µM)	8 (≈ 22.2 µM)	64 (≈ 178 µM)	64 (≈ 178 µM)	8 (≈ 22.2 µM)	≥ 64	4 (≈ 11.1 µM)	32 (≈ 88.8 µM)	–
O=C(COc1ccccc1)OC(Cn1ccnc1)c1ccc(F)cc1 (racemic)	> 64	16 (≈ 47 µM)	> 64	≥ 64	> 64	61.1 (≈ 180 µM)	4 (≈ 11.8 µM)	128 (≈ 376 µM)	16 (≈ 47 µM)	76.6 (≈ 225 µM)	64 (≈ 188 µM)	128 (≈ 376 µM)	16 (≈ 47 µM)	8 (≈ 23.5 µM)	> 64	1 (≈ 2.94 µM)	4 (≈ 11.8 µM)	–
O=C(COc1ccccc1)OC(Cn1ccnc1)c1ccc(Cl)cc1 (racemic)	> 64	2 (≈ 5.61 µM)	32 (≈ 89.7 µM)	16 (≈ 44.8 µM)	> 64	51.3 (≈ 144 µM)	16 (≈ 44.8 µM)	128 (≈ 359 µM)	16 (≈ 44.8 µM)	67.7 (≈ 190 µM)	64 (≈ 179 µM)	128 (≈ 359 µM)	16 (≈ 44.8 µM)	4 (≈ 11.2 µM)	> 64	4 (≈ 11.2 µM)	8 (≈ 22.4 µM)	–
CC(C)c1ccc(NC(=O)OC(Cn2ccnc2)c2ccccc2)cc1 (racemic)	> 64	32 (≈ 91.6 µM)	64 (≈ 183 µM)	≥ 64	> 64	107 (≈ 305 µM)	128 (≈ 366 µM)	128 (≈ 366 µM)	> 64	77.7 (≈ 222 µM)	64 (≈ 183 µM)	128 (≈ 366 µM)	64 (≈ 183 µM)	64 (≈ 183 µM)	≥ 64	64 (≈ 183 µM)	> 64	–
CC(C)c1ccc(NC(=O)OC(Cn2ccnc2)c2ccc(F)cc2)cc1 (racemic)	16 (≈ 43.5 µM)	1 (≈ 2.72 µM)	> 64	16 (≈ 43.5 µM)	> 64	68.4 (≈ 186 µM)	4 (≈ 10.9 µM)	128 (≈ 348 µM)	> 64	39.6 (≈ 108 µM)	16 (≈ 43.5 µM)	64 (≈ 174 µM)	64 (≈ 174 µM)	2 (≈ 5.44 µM)	≥ 64	4 (≈ 10.9 µM)	16 (≈ 43.5 µM)	–
CC(C)c1ccc(NC(=O)OC(Cn2ccnc2)c2ccc(Cl)cc2)cc1 (racemic)	> 64	16 (≈ 41.7 µM)	> 64	16 (≈ 41.7 µM)	> 64	115 (≈ 299 µM)	128 (≈ 333 µM)	128 (≈ 333 µM)	> 64	60 (≈ 156 µM)	64 (≈ 167 µM)	128 (≈ 333 µM)	> 64	4 (≈ 10.4 µM)	> 64	> 64	> 64	–
O=C(Nc1cc(Cl)nc(Cl)c1)OC(Cn1ccnc1)c1ccc(Cl)cc1 (racemic)	> 64	> 64	> 64	> 64	> 64	121 (≈ 294 µM)	128 (≈ 311 µM)	128 (≈ 311 µM)	> 64	119 (≈ 289 µM)	128 (≈ 311 µM)	128 (≈ 311 µM)	> 64	> 64	> 64	> 64	> 64	–
O=C(OC(Cn1ccnc1)c1ccc(F)cc1)c1cccc(C(F)(F)F)c1 (racemic; 3b)	> 64	16 (≈ 42.3 µM)	> 8	2 (≈ 5.29 µM)	4 (≈ 10.6 µM)	52.9 (≈ 140 µM)	8 (≈ 21.1 µM)	128 (≈ 338 µM)	> 64	27.7 (≈ 73.2 µM)	8 (≈ 21.1 µM)	16 (≈ 42.3 µM)	8 (≈ 21.1 µM)	8 (≈ 21.1 µM)	> 64	> 64	4 (≈ 10.6 µM)	–
Cl.O=C(OC(Cn1ccnc1)c1ccc(F)cc1)c1cccc(C(F)(F)F)c1 (racemic; 4b)	64	8	32	8	32	22.6	16	32	32	34.3	8	64	16	8	≥ 64	1	8	–
O=C(OC(Cn1ccnc1)c1ccccc1)c1ccc(-c2ccccc2)cc1 (single isomer, unassigned; (+))	–	–	–	–	–	–	–	–	–	–	–	–	–	–	–	–	–	MIC (Candida albicans [2]): 33.7 µg/mL (≈ 91.5 µM); MIC (Pichia kudriavzevii [8]): 21.33 µg/mL (≈ 57.9 µM); MIC (Candida tropicalis [13]): 26.67 µg/mL (≈ 72.4 µM); MIC (Candida parapsilosis [12]): 26.67 µg/mL (≈ 72.4 µM)
O=C(OC(Cn1ccnc1)c1ccc(F)cc1)c1ccc(-c2ccccc2)cc1 (single isomer, unassigned; (+))	–	–	–	–	–	–	–	–	–	–	–	–	–	–	–	–	–	MIC (Candida albicans [2]): 64 µg/mL (≈ 166 µM); MIC (Pichia kudriavzevii [8]): 64 µg/mL (≈ 166 µM); MIC (Candida tropicalis [13]): 32 µg/mL (≈ 82.8 µM); MIC (Candida parapsilosis [12]): 35.55 µg/mL (≈ 92 µM)
OC(Cn1cncn1)(Cn1cncn1)c1ccc(F)cc1F [FLUCONAZOLE]	16 (≈ 52.2 µM)	1 (≈ 3.27 µM)	2 (≈ 6.53 µM)	16 (≈ 52.2 µM)	1 (≈ 3.27 µM)	7.9 (≈ 25.8 µM)	2 (≈ 6.53 µM)	16 (≈ 52.2 µM)	0.5 (≈ 1.63 µM)	4.9 (≈ 16 µM)	1 (≈ 3.27 µM)	16 (≈ 52.2 µM)	12 (≈ 39.2 µM)	2 (≈ 6.53 µM)	0.25 (≈ 0.816 µM)	2.5 (≈ 8.16 µM)	1 (≈ 3.27 µM)	MIC (Pichia kudriavzevii [14]): 26 µg/mL (≈ 84.9 µM); MIC (Candida parapsilosis [15]): 1.6 µg/mL (≈ 5.22 µM); MIC (Nakaseomyces glabratus [16]): 0.87 µg/mL (≈ 2.84 µM); MIC (Candida tropicalis [17]): 3.25 µg/mL (≈ 10.6 µM)
